ChEMBL document CHEMBL1157729, “Structure-activity relationship and mechanism of action studies of manzamine analogues for the control of neuroinflammation and cerebral infections” (J Med Chem, 2010)
Converted amounts (≈) assume the structure as drawn.

Assays:
Cryptococcus neoformans = assay: Antifungal activity against Cryptococcus neoformans ATCC 90113; assay type: functional, organism-based
In short: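 Broth microdilution per modified CLSI method; samples serially diluted in 20% DMSO/saline, tested in duplicate; inocula set by OD630 of suspensions in incubation broth; growth read at 630 nm before and after incubation; amphotericin B drug control.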

Plasmodium berghei [1] = assay: Antiplasmodial activity against Plasmodium berghei NK65 infected in Swiss Webster mice (Mus musculus) assessed as inhibition of parasitaemia at 5 mg/kg, perorally administered 1 day after infection for 3 days measured after 5 days post infection; assay type: functional; details: route oral
Plasmodium berghei [2] = assay: Antiplasmodial activity against Plasmodium berghei NK65 infected in Swiss Webster mice (Mus musculus) assessed as average parasitaemia at 5 mg/kg, perorally administered 1 day after infection for 3 days measured after 7 days post infection; assay type: functional; details: route oral
Plasmodium berghei [3] = assay: Antiplasmodial activity against Plasmodium berghei NK65 infected in Swiss Webster mice (Mus musculus) assessed as average parasitaemia at 3.3 mg/kg, perorally administered 1 day after infection for 3 days measured after 10 days post infection; assay type: functional; details: route oral
Plasmodium berghei [4] = assay: Antiplasmodial activity against Plasmodium berghei NK65 infected in Swiss Webster mice (Mus musculus) assessed as survivability at 5 mg/kg, perorally administered 1 day after infection for 3 days measured after 28 days post infection; assay type: functional; details: route oral
Plasmodium berghei [5] = assay: Antiplasmodial activity against Plasmodium berghei NK65 infected in Swiss Webster mice (Mus musculus) assessed as inhibition of parasitaemia at 50 mg/kg, perorally administered 1 day after infection measured after 5 days post infection; assay type: functional; details: route oral
In short: (§1)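 Male Swiss Webster mice (18-20 g, ≥5/group) inoculated i.p. with 2×10^7 P. berghei NK-65 parasitized RBC, given a single oral dose (100 μl, SSV or dilute HCl vehicle); parasitemia by Giemsa-stained tail blood smears days 5–28; activity as % decrease versus untreated controls on day 5.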

Plasmodium berghei [6] = assay: Antiplasmodial activity against Plasmodium berghei NK65 infected in Swiss Webster mice (Mus musculus) assessed as average parasitaemia at 5 mg/kg, perorally administered 1 day after infection for 3 days measured after 10 days post infection; assay type: functional; details: route oral
Plasmodium berghei [7] = assay: Antiplasmodial activity against Plasmodium berghei NK65 infected in Swiss Webster mice (Mus musculus) assessed as average parasitaemia at 1.1 mg/kg, perorally administered 1 day after infection for 3 days measured after 14 days post infection; assay type: functional; details: route oral
Plasmodium berghei [8] = assay: Antiplasmodial activity against Plasmodium berghei NK65 infected in Swiss Webster mice (Mus musculus) assessed as average parasitaemia at 3.3 mg/kg, perorally administered 1 day after infection for 3 days measured after 14 days post infection; assay type: functional; details: route oral
In short: (§2)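 Male Swiss Webster mice (18-20 g, ≥5/group) inoculated i.p. with 2×10^7 P. berghei NK-65 parasitized RBC; oral dosing (100 μl, SSV or dilute HCl vehicle) once daily for 3 days from day 1; Giemsa-stained tail blood smears days 5–28; inhibition is % decrease versus untreated controls on day 5.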

Plasmodium berghei [9] = assay: Antiplasmodial activity against Plasmodium berghei NK65 infected in Swiss Webster mice (Mus musculus) assessed as average parasitaemia at 10 mg/kg, perorally administered 1 day after infection for 3 days measured after 14 days post infection; assay type: functional; details: route oral
Plasmodium berghei [10] = assay: Antiplasmodial activity against Plasmodium berghei NK65 infected in Swiss Webster mice (Mus musculus) assessed as average parasitaemia at 1.1 mg/kg, perorally administered 1 day after infection for 3 days measured after 21 days post infection; assay type: functional; details: route oral
Plasmodium berghei [11] = assay: Antiplasmodial activity against Plasmodium berghei NK65 infected in Swiss Webster mice (Mus musculus) assessed as average parasitaemia at 5 mg/kg, perorally administered 1 day after infection for 3 days measured after 21 days post infection; assay type: functional; details: route oral
Plasmodium berghei [12] = assay: Antiplasmodial activity against Plasmodium berghei NK65 infected in Swiss Webster mice (Mus musculus) assessed as average parasitaemia at 10 mg/kg, perorally administered 1 day after infection for 3 days measured after 28 days post infection; assay type: functional; details: route oral; in short: as §2
Plasmodium berghei [13] = assay: Antiplasmodial activity against Plasmodium berghei NK65 infected in Swiss Webster mice (Mus musculus) assessed as average parasitaemia at 5 mg/kg, perorally administered 1 day after infection for 3 days measured after 28 days post infection; assay type: functional; details: route oral
Plasmodium berghei [14] = assay: Antiplasmodial activity against Plasmodium berghei NK65 infected in Swiss Webster mice (Mus musculus) assessed as average parasitaemia at 100 mg/kg, perorally administered 1 day after infection measured after 5 days post infection; assay type: functional; details: route oral; in short: as §1
Plasmodium berghei [15] = assay: Antiplasmodial activity against Plasmodium berghei NK65 infected in Swiss Webster mice (Mus musculus) assessed as average parasitaemia at 200 mg/kg, perorally administered 1 day after infection measured after 5 days post infection; assay type: functional; details: Plasmodium berghei, NK65, route oral
In short: (§3)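 Male Swiss Webster mice (18-20 g), at least 5 per group, were inoculated ip with 2×10^7 P. berghei NK-65-parasitized red cells from a donor mouse and given a single oral dose (100 μl). Stock was made in SSV or 0.1 M HCl and diluted in SSV or 0.01 M HCl. Parasitemia was read from Giemsa-stained tail blood smears from day 5 to day 28. Cure meant no parasitemia through day 28.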

Plasmodium berghei [16] = assay: Antiplasmodial activity against Plasmodium berghei NK65 infected in Swiss Webster mice (Mus musculus) assessed as average parasitaemia at 200 mg/kg, perorally administered 1 day after infection measured after 14 days post infection; assay type: functional; details: Plasmodium berghei, NK65, route oral; in short: as §3
Plasmodium berghei [17] = assay: Antiplasmodial activity against Plasmodium berghei NK65 infected in Swiss Webster mice (Mus musculus) assessed as average parasitaemia at 200 mg/kg, perorally administered 1 day after infection measured after 21 days post infection; assay type: functional; details: Plasmodium berghei, NK65, route oral; in short: as §3
Plasmodium berghei [18] = assay: Antiplasmodial activity against Plasmodium berghei NK65 infected in Swiss Webster mice (Mus musculus) assessed as average parasitaemia at 100 mg/kg, perorally administered 1 day after infection measured after 28 days post infection; assay type: functional; details: route oral; in short: as §1
Plasmodium berghei [19] = assay: Antiplasmodial activity against Plasmodium berghei NK65 infected in Swiss Webster mice (Mus musculus) assessed as suppression of parasitaemia at 10 mg/kg, intraperitoneally administered 1 day after infection for 3 days measured after 5 days post infection relative to control; assay type: functional; details: Plasmodium berghei, NK65, ip, route intraperitoneal
Plasmodium berghei [20] = assay: Antiplasmodial activity against Plasmodium berghei infected in mice (Mus musculus) at 5 mg/kg, perorally administered 1 day post infection for 3 days; assay type: functional; details: route oral
Mus musculus [21] = assay: Toxicity in Plasmodium berghei NK65 infected Swiss Webster mice (Mus musculus) assessed as weight loss at 300 mg/kg, perorally; assay type: organism-based; set-up: dose 300 mg/kg, route oral; details: in vivo, po
In short: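 P. berghei NK-65 infection in male Swiss Webster mice (18-20 g; 2×10^7 parasitized erythrocytes i.p.; ≥5 per group). A single oral dose of 100 μl, diluted in SSV or 0.01 M HCl, then observation for toxicity signs and body weight. Parasitemia read from Giemsa-stained tail smears from day 5 through day 28. Mice free of parasitemia through day 28 counted as cured.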

HeLa [22] = assay: Cell cycle arrest in human HeLa cells assessed as increase in S phase accumulation at 3 uM after 24 hrs by FACS analysis; assay type: functional
Mus musculus [23] = assay: Toxicity in Plasmodium berghei NK65 infected Swiss Webster mice (Mus musculus) at 10 mg/kg, intraperitoneally for 3 days administered 1 day after infection measured after 5 days post infection; assay type: organism-based; set-up: dose 10 mg/kg, route intraperitoneal; details: in vivo, ip, 120 h
HeLa [24] = assay: Cell cycle arrest in human HeLa cells assessed as increase in G0/G1 phase accumulation at 3 uM after 24 hrs by FACS analysis; assay type: functional
HeLa [25] = assay: Cell cycle arrest in human HeLa cells assessed as decrease in G2/M phase accumulation at 10 uM after 24 hrs by FACS analysis; assay type: functional; set-up: scale not given: the % may be the effect or the level left

## O[C@]12C=C(c3nccc4c3[nH]c3ccccc34)[C@@H]3CCN(CCCC/C=C\CC1)C[C@@]31C[C@@H]3/C=C\CCCCN3[C@H]12 [MANZAMINE A]
Cryptococcus neoformans
  IC50: 1 µg/mL (≈ 1.82 µM)
Plasmodium berghei [1]
  inhibition in vivo at 5 mg/kg: 88%
Plasmodium berghei [2]
  inhibition in vivo at 5 mg/kg: 4.5%
Plasmodium berghei [3]
  inhibition in vivo at 3.3 mg/kg: 4.3%
Plasmodium berghei [4]
  inhibition in vivo at 5 mg/kg: 100%
Plasmodium berghei [5]
  inhibition in vivo at 50 mg/kg: 100%
Plasmodium berghei [6]
  inhibition in vivo at 5 mg/kg: 7.8%
Plasmodium berghei [7]
  inhibition in vivo at 1.1 mg/kg: 21.7%
Plasmodium berghei [8]
  inhibition in vivo at 3.3 mg/kg: 11.9%
Plasmodium berghei [9]
  inhibition in vivo at 10 mg/kg: 0.9%
Plasmodium berghei [10]
  inhibition in vivo at 1.1 mg/kg: 39.6%
Plasmodium berghei [11]
  inhibition in vivo at 5 mg/kg: 21.7%
Plasmodium berghei [12]
  inhibition in vivo at 10 mg/kg: 3.3%
Plasmodium berghei [13]
  inhibition in vivo at 5 mg/kg: 39.3%
Plasmodium berghei [14]
  inhibition in vivo at 100 mg/kg: 0%
Plasmodium berghei [15]
  inhibition in vivo at 200 mg/kg: 0%
Plasmodium berghei [16]
  inhibition in vivo at 200 mg/kg: 0%
Plasmodium berghei [17]
  inhibition in vivo at 200 mg/kg: 0%
Plasmodium berghei [18]
  inhibition in vivo at 100 mg/kg: 0%
Plasmodium berghei [19]
  inhibition in vivo at 10 mg/kg: 100%
Plasmodium berghei [20]
  Activity: 24.3 days
Mus musculus [21]
  Activity: Non-toxic
HeLa [22]
  Activity: 56.2%
Mus musculus [23]
  Activity: Toxic
HeLa [24]
  Activity: 56.2%
HeLa [25]
  Activity: 13.6%
